Published values gathered from unrelated publications.
Compare with care: the assays were run in different laboratories.
Medium: Caco-2

SMILES	tested at	time	pH	measurement	result
C[C@H]1O[C@@H](O[C@H]2[C@@H](O)C[C@H](O[C@H]3[C@@H](O)C[C@H](O[C@H]4CC[C@@]5(C)[C@H](CC[C@@H]6[C@@H]5C[C@@H](O)[C@]5(C)[C@@H](C7=CC(=O)OC7)CC[C@]65O)C4)O[C@@H]3C)O[C@@H]2C)C[C@H](O)[C@@H]1O	10 µM	2 h	pH 7.4	Papp B→A	9.63 ×10⁻⁶ cm/s
CCOC(=O)[C@@]12C[C@@H]1[C@@H](n1ccc3c(NC)nc(C#Cc4ccc(Cl)s4)nc31)[C@H](O)[C@@H]2O	10 µM	2 h	pH 7.4	Papp B→A	22.2 ×10⁻⁶ cm/s
CNCc1cc(-c2ccccc2F)n(S(=O)(=O)c2cccnc2)c1	–	–	–	Papp	17.8 ×10⁻⁶ cm/s
CC(C)NCC(O)COc1cccc2ccccc12 (centres unmarked)	–	–	–	Papp B→A	59.3 ×10⁻⁶ cm/s
COc1cccc2c(-c3ccccc3)cc(-c3ccc(-c4ccc(C(=O)O)cc4)[nH]3)nc12	–	–	–	Papp B→A	7.44 ×10⁻⁶ cm/s
CN(C)C(=O)c1cc2cnc(Nc3ccc(N4CCNCC4)cn3)nc2n1C1CCCC1	–	–	–	Papp	1.83 ×10⁻⁶ cm/s
CCC(=O)N[C@H]1Cc2cccc(C(=O)O)c2OB1O	5 µM	2 h	pH 7.4	Papp B→A	0.15 ×10⁻⁶ cm/s
O=c1c(O)c(-c2ccc(O)cc2)oc2cc(O)cc(O)c12	1 mg/mL	–	pH 7.4	Papp	1.17 ×10⁻⁶ cm/s
Cn1c(S)nc2c1c(=O)n(Cc1ccccc1)c(=O)n2C	10 µM	2 h	–	Papp B→A	30.5 ×10⁻⁶ cm/s
CC[C@H](C)C(=O)N1CCC(NC(=O)Nc2ccc(OC(F)(F)F)c(F)c2)CC1	10 µM	1 h	pH 7.4	Papp B→A	16.4 ×10⁻⁶ cm/s
CC(C)(/C=C(\C#N)C(=O)N1CCC[C@@H](n2nc(-c3ccc(Oc4ccccc4)cc3F)c3c(N)ncnc32)C1)N1CCN(C2COC2)CC1	1 µM	–	–	Papp	1.7 ×10⁻⁶ cm/s
N#C[C@H](C[C@@H]1CCCNC1=O)NC(=O)[C@H](CC1CC1)NC(=O)c1cc2cccc(Cl)c2[nH]1	–	–	–	Papp	0.36 ×10⁻⁶ cm/s
C[C@@H]1O[C@@H](OC[C@H]2O[C@@H](Oc3c(-c4ccc(O)c(O)c4)oc4cc(O)cc(O)c4c3=O)[C@H](O)[C@@H](O)[C@@H]2O)[C@H](O)[C@H](O)[C@H]1O	1 mg/mL	–	pH 7.4	Papp	24.5 ×10⁻⁶ cm/s
COc1cc(Cl)c(C(=O)N[C@@H](CN[C@H]2CC[C@@H](N)CC2)Cc2ccc(C#N)cc2)cc1-c1ccc(CN[C@H](C)c2ccc(C)cc2)o1	2 µM	2 h	pH 7.2	Papp B→A	1.1 ×10⁻⁶ cm/s
Nc1nc2c(ncn2COCCO)c(=O)[nH]1	10 µM	2 h	pH 7.4	Papp B→A	0.756 ×10⁻⁶ cm/s
CCN1C(=O)N(c2c(F)c(OC)cc(OC)c2F)Cc2cnc3[nH]c(CN4CCOCC4)cc3c21	50 µM	–	–	Papp	11 ×10⁻⁶ cm/s
O=C(c1cc(Cc2n[nH]c(=O)c3ccccc23)ccc1F)N1CCN(C(=O)C2CC2)CC1	–	–	–	Papp	7.75 ×10⁻⁶ cm/s
